Experimental data from ChEMBL document CHEMBL1143599, “Design, synthesis, and antiviral activity of adenosine 5'-phosphonate analogues as chain terminators against hepatitis C virus” (J Med Chem, 2005).

Assays:
Assay type in all cases: functional
[1] = target: RNA-directed RNA polymerase (Hepacivirus hominis) (UniProt O39930); assay: Ratio of steady state kinetic constant and incorporation efficiency for Hepatitis C Virus NS5BRdRp
Summary of the method: (§1)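 HCV NS5B, C-terminal His-tag with 21-residue truncation, 1 µM. Template 5′-AAAAAAAUGC-3′ and [5′-33P]GpC primer each at 20 µM. Buffer 50 mM HEPES pH 7.3, 10 mM DTT, 5 mM MgCl2; 15 min at 30 °C. Substrate varied from Km/2 to 10Km; EDTA quench, denaturing urea-PAGE. Initial velocities fitted to Michaelis-Menten for Km and Vmax; efficiency taken as Vmax/Km.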

[2] = system: Nc1ncnc2c1ncn2[C@@H]1O[C@H](COP(=O)(O)OP(=O)(O)OP(=O)(O)O)[C@@H](O)[C@H]1O; assay: Incorporation efficiency for Hepatitis C Virus NS5BRdRp; conditions: Hepacivirus hominis; summary of the method: as §1
[3] = system: Nc1ncnc2c1ncn2[C@@H]1O[C@H](COP(=O)(O)OP(=O)(O)OP(=O)(O)O)[C@@H](O)[C@H]1O; assay: Steady-state kinetic constant for Hepatitis C Virus NS5BRdRp; conditions: Hepacivirus hominis; summary of the method: as §1

Compound | Ratio [1] | Vmax [2] | Km [3]
Nc1ncnc2c1ncn2[C@@H]1O[C@H](OCP(=O)(O)OP(=O)(O)OP(=O)(O)O)[C@@H](O)[C@H]1O | 1.2e-05 |  | 
Nc1ncnc2c1ncn2[C@@H]1O[C@H](COP(=O)(O)OP(=O)(O)OP(=O)(O)O)[C@@H](O)[C@H]1O | 0.0017 |  | 
Nc1ncnc2c1ncn2[C@@H]1O[C@H](CCP(=O)(O)OP(=O)(O)OP(=O)(O)O)[C@@H](O)[C@H]1O | 0.00019 |  | 
RNA-directed RNA polymerase (Hepacivirus hominis), O39930 |  | 0.23 µM/min | 133 µM
